We go through 26 compounds from PubChem BioAssay AID1515 (The Scripps Research Institute Molecular Screening Center, 2009).

What is called inhibition is the relative decrease from the control value, in per cent.

Hit rate of the full screen: of about 220,000 compounds, about 440 (0.2%) were called active. The sample holds actives, similar compounds and a random draw of the others, so the mix is not that of the screen. A number with no mark means an inactive call.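 How the source made its calls: active means inhibition above the campaign mean of all tested compounds plus 3 SD (cut at about 14% in these data); inactive means the rest.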

The assay deals with Serine hydrolase RBBP9 (Homo sapiens) (UniProt O75884). Nature of the assay: blockers of RBBP9 serine hydrolase labeling – biochemical, fluorescence polarization, FP-Rh probe, HTS, primary screen (AID 1515).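 Further: plate controls were DMSO wells with RBBP9 for no effect and wells lacking RBBP9 protein for full effect.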 The note with it: recombinant RBBP9, FP-Rh probe fluorescence polarization; at 7.94 µM; active compounds read high. Put shortly: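 Measured by: FP readout at 525/598 nm; material: recombinant human RBBP9; also added: Serine-hydrolase probe FP-Rh, 375 nM pre-mixing; medium: Tris buffer pH 8.0, NaCl, Pluronic; replication: one well per compound; doses: one concentration, 7.94 µM nominal, 0.794% DMSO; timing: preincubation 30 min plus labeling 45 min at 25 °C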
Serine hydrolase RBBP9 (Homo sapiens), sequence (O75884 whole entry, looked up): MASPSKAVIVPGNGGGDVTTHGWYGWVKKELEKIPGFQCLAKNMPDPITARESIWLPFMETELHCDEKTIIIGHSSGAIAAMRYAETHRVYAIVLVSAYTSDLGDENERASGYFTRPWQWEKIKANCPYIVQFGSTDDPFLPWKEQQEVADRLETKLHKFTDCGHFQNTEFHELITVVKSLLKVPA
For orientation: In fluorescence polarisation assays a small probe gives low polarisation when free and higher when bound to something large.
Regarding `C[N+](C)(C)CCOP(=O)([O-])OC[C@H](O)CO`, the inhibition was 0.46%.

As to `Cc1cc(F)ccc1S(=O)(=O)N1CCCOC1CNC(=O)C(=O)NCCC1=CCCCC1` (stereo unspecified), the inhibition is 44.9% (active). As for `Cc1c(CCO)sc[n+]1CC(=O)OC12CC3CC(CC(C3)C1)C2`, the figure is 6.14%; as for `O=C1CN(C(=O)CN2C(=O)NC3(CCCCC3)C2=O)c2ccccc2N1`, -4.87%; as for `COc1ccc(CCC(=O)OCC(=O)Nc2ccc(C)c(S(=O)(=O)N(C)C)c2)cc1`, -1.71%. To `Cc1ccc(C(C(=O)NC2CCCC2)N(Cc2ccco2)C(=O)CCC(=O)Nc2ccccn2)cc1` (stereo unspecified) belongs -4.24%. To `CC1=NOC(=O)/C1=C\c1ccccc1` belongs 15.4% (active); to `O=[N+]([O-])c1ccc(N2CCN(c3ccc(O)cc3)CC2)c(Cl)c1`, -8.4%.

For the compound `CC(C)(C)C(=O)NC(NC(=S)Nc1ccc(S(N)(=O)=O)cc1)C(Cl)(Cl)Cl` (stereo unspecified), the inhibition is -7.24%.

Regarding `CC(=O)NC1C(Oc2ccc(C=O)cc2)OC(COC(C)=O)C(OC(C)=O)C1OC(C)=O` (stereo unspecified), the inhibition was -10.2%.

Turning to `Cc1c(NC(=O)CCC2CCCCC2)cc(C(=O)N2CCOCC2)cc1[N+](=O)[O-]`, the inhibition is 7.08%. As for `CSCCC(NC(=O)c1ccco1)C(=O)OCC(=O)Nc1ncc(Cl)c(C)c1Cl` (stereo unspecified), the figure is -5.55%; as for `O=C(O)Cc1sc(-c2ccc(C(=O)O)cc2)nc1-c1ccccc1`, -2.34%; as for `O=c1c2ccccc2nc2n1C(CSCc1cccc(C(F)(F)F)c1)CS2` (stereo unspecified), -8.83%. As for `O=C(NCc1ccccc1Cl)NC(=O)c1csc([N+](=O)[O-])c1`, the figure is 2.74%. To `Cc1ccc(-c2nc(C#N)c(NCCCn3ccnc3)o2)cc1` belongs -5.98%; to `CS(=O)(=O)c1ccc(Cl)c(NC(=O)Nc2ccccc2)c1`, -8.09%.

Regarding `Cc1nnc(SC(C(=O)Nc2cc(Cl)cc(Cl)c2)c2ccccc2)[nH]c1=O` (stereo unspecified), the inhibition is -10.7%.

On to `O=C1C=CC(=O)N1c1ccc(N2CCCCC2)cc1`, for which the inhibition is 14.7% (active). As for `O=C(Cc1cccs1)N/N=C/c1ccc(OCc2ccccc2)cc1`, the inhibition is -9.96%. For `N#Cc1cc([N+](=O)[O-])ccc1Oc1cccc(/C=N/NC(=O)c2ccc(Cl)cc2)c1`, the inhibition was 1.74%. As for `COCCn1nnnc1C(c1cc2ccc(OC)cc2[nH]c1=O)N1CCc2ccccc2C1` (stereo unspecified), the figure is 5.71%; as for `CC(=O)NC1=NN(C(C)=O)C(C)(CCS(=O)(=O)c2ccc(Cl)c(Cl)c2)S1` (stereo unspecified), -8.22%; as for `Cc1cc(NC(=O)CSc2nccn2-c2ccc([N+](=O)[O-])cc2)no1`, -5.53%. To `Nc1nnc(SCC(=O)OCc2ccc(Cl)c(Cl)c2)s1` belongs -1.35%; to `CCCC(=O)Nc1ccc2c(c1)nc(CCNC(=O)c1ccco1)n2C`, -8.19%.
